The values that follow come from ChEMBL document CHEMBL5325428 (Eur J Med Chem, 2023).

Series [1] deals with SARS-CoV-2. Nature of the series: Antiviral activity against SARS-CoV-2 Wuhan-HU-1 infected in HEK293T cells assessed as inhibition of viral replication incubated for 30 hrs by luciferase reporter gene assay. It is filed as functional, organism-based. The conditions noted are these: Severe acute respiratory syndrome coronavirus 2, Wuhan-HU-1, HEK-293T. The procedure, abridged: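 This is a non-infectious Wuhan-Hu-1 replicon system, not infectious virus. Replicon RNA was electroporated into 293T cells, which were then incubated for 30 h with compound at 2, 0.5, 0.1 and 0.02 µM or with 0.1% DMSO. Read-out was luciferase activity. Values are mean ± SD.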

The target in series [2] is Replicase polyprotein 1ab (Severe acute respiratory syndrome coronavirus 2, UniProt P0DTD1). The series is described as follows: Inhibition of N-terminal His6-tagged full length SARS-CoV-2 3CLpro using FAM-SAVLQ as substrate preincubated with enzyme for 1 hr followed by susbtrate addition and measured after 1 hr by FRET assay.
Series [3] can be described thus: Inhibition of MERS-CoV 3CLpro using FAM-SAVLQ as substrate preincubated with enzyme for 1 hr followed by susbtrate addition and measured after 1 hr by FRET assay. The arrangement: species or system Middle East respiratory syndrome-related coronavirus.
Series [4] in a line: Cytotoxicity against human HEK293T cells assessed as reduction in cell viability incubated for 72 hrs by CytoTox 96 nonradioactive assay. Format: toxicity, cell-based, HEK-293T.
Series [5] is described as follows: Safety index, ratio of CC50 for cytotoxicity against human HEK293T cells to EC50 for antiviral activity against SARS-CoV-2 Wuhan-HU-1 infected in HEK293T cells. Format: toxicity, cell-based. The conditions noted are these: read-out: Ratio CC50/EC50. The procedure, abridged: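 In vitro safety index was calculated as the 293T CC50 divided by the SARS-CoV-2 replicon EC50.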

In series [6] the test system is Feline infectious peritonitis virus. Nature of the series: Antiviral activity against FIPV 1146 infected in CRFK cells assessed as inhibition of viral replication incubated for upto 168 hrs by TCID50 method. It is filed as functional, organism-based. The conditions noted are these: Alphacoronavirus 1, 1146, CRFK. A digest of the protocol:
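Crandell-Rees feline kidney cells infected with FIPV-1146; test compounds added to the medium at various concentrations. EC50 was fitted from the dose-dependent inhibition curve with a variable slope. Values are mean ± SD.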

Series [7] concerns the target Prothrombin (Homo sapiens, UniProt P00734). Nature of the series: Inhibition of human thrombin. Format: toxicity. A digest of the protocol: (§1)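 Commercial purified human proteases were assayed following the manufacturers' procedures. IC50 values are mean ± SD.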
The target in series [8] is chymotrypsin (Homo sapiens, UniProt P17538+P40313+Q6GPI1+Q99895). Nature of the series: Inhibition of human chymotrypsin. Format: toxicity. A digest of the protocol: as §1
Series [9] concerns the target T1, Neutrophil elastase (Homo sapiens, UniProt P08246).
T1 sequence (P08246 whole entry): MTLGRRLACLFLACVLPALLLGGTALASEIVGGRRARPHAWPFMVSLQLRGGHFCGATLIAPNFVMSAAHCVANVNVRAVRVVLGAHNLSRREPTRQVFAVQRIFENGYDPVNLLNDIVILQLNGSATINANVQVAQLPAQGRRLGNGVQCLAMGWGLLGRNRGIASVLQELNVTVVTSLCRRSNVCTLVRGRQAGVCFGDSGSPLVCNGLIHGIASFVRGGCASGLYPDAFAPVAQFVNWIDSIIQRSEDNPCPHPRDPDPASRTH
Nature of the series: Inhibition of human neutrophil elastase. It is filed as toxicity. A digest of the protocol: as §1

The target of series [10] is Cathepsin B (Homo sapiens, UniProt P07858). Nature of the series: Inhibition of human Cathepsin B. It is filed as toxicity. The procedure, abridged:
as §1

Series [11] has as its target Cathepsin D (Homo sapiens, UniProt P07339). Nature of the series: Inhibition of human Cathepsin D. It is filed as toxicity. A digest of the protocol: as §1
Series [12] has as its target T2, Cathepsin G (Homo sapiens, UniProt P08311).
T2 sequence (P08311 whole entry): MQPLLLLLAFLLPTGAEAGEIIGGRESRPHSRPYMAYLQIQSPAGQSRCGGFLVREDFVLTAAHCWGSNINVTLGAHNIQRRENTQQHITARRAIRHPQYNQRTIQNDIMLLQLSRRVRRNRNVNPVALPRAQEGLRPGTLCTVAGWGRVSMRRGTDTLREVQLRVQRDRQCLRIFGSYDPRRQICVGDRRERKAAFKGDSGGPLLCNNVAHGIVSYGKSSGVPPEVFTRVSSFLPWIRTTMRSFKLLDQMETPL
The series is described as follows: Inhibition of human Cathepsin G. It is filed as toxicity. The procedure, abridged:
as §1

Series [13] has as its target Procathepsin L (Homo sapiens, UniProt P07711). Nature of the series: Inhibition of human Cathepsin L. It is filed as toxicity. The procedure, abridged:
as §1

The structures appear in SMILES notation.

Sequence of Procathepsin L (P07711 whole entry): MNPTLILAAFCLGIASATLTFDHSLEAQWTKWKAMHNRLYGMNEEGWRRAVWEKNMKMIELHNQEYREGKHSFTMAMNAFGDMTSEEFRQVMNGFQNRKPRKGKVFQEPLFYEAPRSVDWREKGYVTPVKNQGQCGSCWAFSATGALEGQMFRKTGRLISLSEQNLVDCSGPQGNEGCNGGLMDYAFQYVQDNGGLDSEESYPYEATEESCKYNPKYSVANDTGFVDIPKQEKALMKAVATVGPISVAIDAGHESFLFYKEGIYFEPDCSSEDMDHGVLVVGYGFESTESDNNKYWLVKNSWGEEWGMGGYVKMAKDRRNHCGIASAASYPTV
Sequence of Cathepsin D (P07339 65-162 limits assumed): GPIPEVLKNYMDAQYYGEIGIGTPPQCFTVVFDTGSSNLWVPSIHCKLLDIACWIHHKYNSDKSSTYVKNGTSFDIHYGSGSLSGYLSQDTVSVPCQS
Sequence of Cathepsin D (P07339 169-412 limits assumed): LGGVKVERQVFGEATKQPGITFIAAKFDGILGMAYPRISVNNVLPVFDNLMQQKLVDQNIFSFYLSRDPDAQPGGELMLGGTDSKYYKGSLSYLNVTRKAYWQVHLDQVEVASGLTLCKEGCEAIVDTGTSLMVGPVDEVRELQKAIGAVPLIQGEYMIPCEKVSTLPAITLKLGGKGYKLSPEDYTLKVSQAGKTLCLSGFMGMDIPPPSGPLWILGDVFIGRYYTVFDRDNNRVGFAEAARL

Consider `CC(C)C[C@H](NC(=O)OCC(C)(C)Sc1cccc(Cl)c1)C(=O)N[C@H](C=O)C[C@@H]1CCNC1=O`, for which the EC50 (usually the concentration at which the effect is half-maximal) in [1] worked out at 10 nM; in series [6], 190 nM. Also, the IC50 (in general, the point on the concentration scale where inhibition reaches its midpoint) in series [2] was 150 nM; in series [3], 110 nM; in [7], greater than 50 µM; in [8], greater than 50 µM; in series [9], greater than 50 µM; in [10], 1400 nM. Moreover, the IC50 was greater than 50 µM in series [11], greater than 50 µM in [12] and 30 nM in series [13]. In addition, the CC50 (as a rule, the concentration at which the toxic effect on the cells reaches its halfway point) at 72 h in series [4] was greater than 50 µM. Besides, the selectivity ratio in series [5] amounted to 3330.

Regarding `CC(C)C[C@H](NC(=O)OCC(C)(C)Sc1ccccc1)C(=O)N[C@H](C#N)C[C@@H]1CCNC1=O`, the figures for the EC50 in series [1] and in series [6] were 60 nM and 1320 nM, respectively. Further, the IC50 in series [2] is 490 nM; in series [3] it was 410 nM; in [7], greater than 50 µM; in series [8] it was greater than 50 µM; in [9] it was greater than 50 µM; in series [10], 2600 nM. Further, the half-maximal inhibitory concentration (IC50) in series [11] was greater than 50 µM; in series [12], greater than 50 µM; in series [13] it was 30 nM. The CC50 at 72 h in [4] is greater than 50 µM.

Consider `CC(C)C[C@H](NC(=O)OCC(C)(C)Oc1cccc(Cl)c1)C(=O)N[C@H](C=O)C[C@@H]1CCNC1=O`, for which the values for the EC50 in series [1] and in series [6] were 13 nM and 60 nM, respectively. The IC50 is 190 nM in [2]; greater than 50 µM in series [7]; greater than 50 µM in series [8]; greater than 50 µM in series [9]; 900 nM in [10]; greater than 50 µM in series [11]. Besides, the IC50 in series [12] was greater than 50 µM; in series [13], 20 nM. Further, the CC50 at 72 h in series [4] is greater than 50 µM. In addition, in [5], the selectivity ratio was 3330.

Regarding `[2H]C([2H])(OC(=O)N[C@@H](CC(C)C)C(=O)N[C@H](C=O)C[C@@H]1CCNC1=O)C(C)(C)Sc1ccccc1`, the EC50 was found to be 11 nM in [1] and 100 nM in [6]. Further, the IC50 in series [2] was 200 nM; in [3] it was 60 nM; in series [7] it was greater than 50 µM; in series [8], greater than 50 µM; in series [9], greater than 50 µM; in series [10] it was 2000 nM. Further, the IC50 in series [11] was greater than 50 µM; in [12], greater than 50 µM; in series [13], 30 nM. For the same molecule, in series [4], the CC50 at 72 h was greater than 50 µM. The selectivity ratio in series [5] is 3330.

As for `CC(C)C[C@H](NC(=O)OCC(C)(C)Sc1ccccc1)C(=O)N[C@H](C=O)C[C@@H]1CCNC1=O`, the EC50 turned out to be 12 nM in [1] and 80 nM in series [6]. In addition, the IC50 in [2] is 70 nM; in series [3], 80 nM; in series [7] it was greater than 50 µM; in [8], greater than 50 µM; in series [9], greater than 50 µM; in [10], 1900 nM. Moreover, the IC50 in series [11] was greater than 50 µM; in series [12], greater than 50 µM; in [13], 30 nM. The CC50 at 72 h in series [4] was greater than 50 µM. Also, in [5], the selectivity ratio amounted to 3330.

Regarding `CC(C)C[C@H](NC(=O)OCC(C)(C)Sc1ccccc1)C(=O)N[C@@H](C[C@@H]1CCNC1=O)C(=O)C(=O)NC1CC1`, the EC50 came to 50 nM in series [1] and 710 nM in [6]. For the same molecule, the IC50 in series [2] is 210 nM; in [7], greater than 50 µM; in [8] it was greater than 50 µM; in series [9], greater than 50 µM; in series [10] it was 2000 nM; in series [11] it was greater than 50 µM. The IC50 is greater than 50 µM in [12] and 40 nM in series [13]. Moreover, the CC50 at 72 h in series [4] is greater than 50 µM.

Turning to `[2H]C([2H])(OC(=O)N[C@@H](CC(C)C)C(=O)N[C@H](C=O)C[C@@H]1CCNC1=O)C(C)(C)Oc1ccc(Cl)cc1`, the values for the EC50 in [1] and in series [6] were 15 nM and 100 nM, respectively. In addition, the IC50 in series [2] is 170 nM; in series [7], greater than 50 µM; in series [8], greater than 50 µM; in series [9] it was greater than 50 µM; in series [10], 800 nM; in series [11], greater than 50 µM. Further, the IC50 in [12] is greater than 50 µM; in series [13], 40 nM. Moreover, in series [4], the CC50 at 72 h is greater than 50 µM. The selectivity ratio in [5] was 3330.

Take `CC(C)C[C@H](NC(=O)OCC(C)(C)Oc1ccc(F)cc1)C(=O)N[C@H](C=O)C[C@@H]1CCNC1=O`: the IC50 was 220 nM in series [2]; greater than 50 µM in series [7]; greater than 50 µM in series [8]; greater than 50 µM in series [9]; 1900 nM in series [10]; greater than 50 µM in series [11]. The IC50 was greater than 50 µM in series [12] and 30 nM in [13]. Further, the CC50 at 72 h in [4] is greater than 50 µM. In addition, in series [6], the EC50 stood at 70 nM.
